The text below walks through data of ChEMBL document CHEMBL3085768, “Structure-guided design of potent diazobenzene inhibitors for the BET bromodomains” (J Med Chem, 2013).

Assay [1] deals with T1, Bromodomain-containing protein 4 (Homo sapiens, UniProt O60885). Nature of the assay: Displacement of fluorescein-labeled MS574 from recombinant human BRD4 BrD1 after 1 hr by fluorescence anisotropy assay. The settings on record: for Ki: read-out: Ki. A digest of the protocol:
(§1)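 Competition fluorescence anisotropy with His-tag-removed recombinant bromodomain (Ni-IDA purified, thrombin cleaved) at 0.25–1 µM, chosen so that 50–80% of probe is bound. FITC-labeled probe at 80 nM (≤2Kd), unlabeled ligand titrated, in PBS pH 7.4, read after 1 h at 25 °C. IC50 from curve fit, converted to Ki with the Nikolovska-Coleska correction to Cheng-Prusoff (one-site competitive). The resolvable Ki is limited by the probe Kd.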

Assay [2] concerns the target T1, Bromodomain-containing protein 4. Nature of the assay: Displacement of fluorescein-labeled MS574 from recombinant human BRD4 BrD2 after 1 hr by fluorescence anisotropy assay. In a few lines: as §1

Active and inactive are the calls of the source. No cut-off for these calls is given here.

As to `Cc1nc(/N=N/c2ccc(S(=O)(=O)Nc3ccccn3)cc2)c(CO)c(CN)c1O`, the inhibition entry in assay [1] is “inactive”.

Take `CC(C)c1cc(/N=N/c2ccc(S(=O)(=O)Nc3ccccn3)cc2)cc(C(C)C)c1O`: the inhibition result in assay [2] and in assay [1] was “inactive” each time.

In the case of `Cc1cc(/N=N/c2ccc(S(=O)(=O)Nc3ccc(C(N)=O)cc3)cc2)cc(C)c1O`, the Ki in assay [2] was found to be 12.2 µM; in assay [1], 9.6 µM.

With `O=S(=O)(Nc1ccccn1)c1ccc(/N=N/c2ccc(O)c3c2NCCC3)cc1`, the inhibition entry in assay [1] is “Active”.

For the molecule `O=S(=O)(Nc1ccccn1)c1ccc(/N=N/c2ccc(O)c3ccccc23)cc1`, the inhibition entry in assay [1] is “Active”.

Take `COc1ccc(NS(=O)(=O)c2ccc(/N=N/c3cc(C)c(O)c(C)c3)cc2)nc1`: the Ki amounted to 2.23 µM in assay [2] and 0.5 µM in assay [1].

As to `Cc1cc(/N=N/c2ccc(S(=O)(=O)Nc3ccccn3)cc2)cc(Cl)c1O`, the Ki amounted to 4.81 µM in assay [2] and 1.4 µM in assay [1].

Take `Cc1cc(/N=N/c2ccc(S(=O)(=O)Nc3ccc(C(=O)O)cn3)cc2)cc(C)c1O`: the Ki in assay [2] was determined as 1.38 µM; in assay [1], 0.32 µM.

As for `O=S(=O)(Nc1ccccn1)c1ccc(/N=N/c2ccc(O)c(Br)c2)cc1`, the Ki turned out to be 4.69 µM in assay [2] and 4.67 µM in assay [1].

For the molecule `O=S(=O)(Nc1ccccn1)c1ccc(/N=N/c2ccc(O)c(C(F)(F)F)c2)cc1`, the Ki in assay [2] is 6.83 µM; in assay [1], 9.45 µM.

On to `CC1(C)Cc2c(/N=N/c3ccc(S(=O)(=O)Nc4ccccn4)cc3)ccc(O)c2O1`, for which the inhibition entry in assay [1] is “Active”.

As to `Cc1cc(/N=N/c2ccc(S(=O)(=O)NCc3ccc(C(F)(F)F)cc3)cc2)cc(C)c1O`, the Ki in assay [2] and in assay [1] was over 100 µM in each case.

Regarding `Cc1cc(/N=N/c2cc(S(=O)(=O)O)c(C)cc2C)c(N)cc1O` [ISCHEMIN], the inhibitory constant (Ki) in assay [2] was determined as 19.7 µM; in assay [1], 10.8 µM.

Consider `CC(C)(C)c1cc(/N=N/c2ccc(S(=O)(=O)Nc3ccccn3)cc2)cc(C(C)(C)C)c1O`, for which the inhibition entry in assay [2] and in assay [1] was “inactive” in each case.

For the molecule `Cc1cc(C)c(S(=O)(=O)O)cc1/N=N/c1cc(C)c(O)c(C)c1`, the Ki came out at 6.37 µM in assay [2] and 4.92 µM in assay [1].

Regarding `Cc1cc(/N=N/c2cccc(S(=O)(=O)Nc3ccccn3)c2)cc(C)c1O`, the Ki in assay [2] is 40.4 µM; in assay [1], 5.97 µM.

Regarding `CC(=O)Nc1c(C)cc(/N=N/c2ccc(S(=O)(=O)Nc3ccccn3)cc2)cc1C`, the inhibition entry in assay [2] and in assay [1] was “inactive” throughout.

As to `Cc1cc(/N=N/c2ccc(S(=O)(=O)Nc3ccc(F)cn3)cc2)cc(C)c1O`, the figures for the Ki in assay [2] and in assay [1] were 3.44 µM and 1.3 µM, respectively.

Turning to `Cc1cc(/N=N/c2ccc(S(=O)(=O)Nc3ccccn3)cc2)nc(C)c1O`, the Ki in assay [2] was found to be 24.6 µM; in assay [1], 2.31 µM.

Take `COc1cc(/N=N/c2cc(C)c(O)c(C)c2)ccc1S(=O)(=O)Nc1ccccn1`: the values for the Ki in assay [2] and in assay [1] were 7.77 µM and 3.13 µM, respectively.

Regarding `Cc1cc(/N=N/c2ccc(S(=O)(=O)Nc3ccc(F)cc3)cc2)cc(C)c1O`, the Ki was determined as 8.87 µM in assay [2] and 1.84 µM in assay [1].

`Cc1cc(/N=N/c2ccc(S(=O)(=O)Nc3ccc(Cl)cn3)cc2)cc(C)c1O`: the figures for the Ki in assay [2] and in assay [1] were 5.84 µM and 0.73 µM, respectively.

`Cc1cc(/N=N/c2ccc(S(=O)(=O)Nc3ccccn3)cc2)cc(Br)c1O`: the Ki in assay [2] was 4.48 µM; in assay [1] it was 2.79 µM.

On to `O=S(=O)(Nc1ccccn1)c1ccc(/N=N/c2cc(Cl)c(O)c(Cl)c2)cc1`, for which the Ki was found to be 4.89 µM in assay [2] and 1.27 µM in assay [1].

Take `Cc1cc(/N=N/c2ccc(S(=O)(=O)Nc3ccccn3)cc2)ccc1O`: the Ki in assay [2] turned out to be 8.2 µM; in assay [1] it was 6.43 µM.

`COc1cc(/N=N/c2ccc(S(=O)(=O)Nc3ccccn3)cc2)c(N)cc1O`: the Ki in assay [2] was 5.39 µM; in assay [1], 1.28 µM.

As to `O=S(=O)(Nc1ccccn1)c1ccc(/N=N/c2ccc(O)c(Cl)c2)cc1`, the Ki in assay [2] came out at 6.16 µM; in assay [1], 1.3 µM.

`O=S(=O)(Nc1ccccn1)c1ccc(/N=N/c2cc(Br)c(O)c(Br)c2)cc1`: the figures for the Ki in assay [2] and in assay [1] were 4.29 µM and 0.52 µM, respectively.

Take `Cc1nc(/N=N/c2ccc(S(=O)(=O)Nc3ccccn3)cc2)c(CO)c(C=O)c1O`: the inhibition result in assay [1] was “inactive”.

With `O=S(=O)(Nc1ccccn1)c1ccc(/N=N/c2ccc(O)c3c2CCCC3)cc1`, the inhibition result in assay [1] is “Active”.

With `Cc1cc(/N=N/c2ccc(S(=O)(=O)Nc3cc(Cl)ccn3)cc2)cc(C)c1O`, the Ki in assay [2] amounted to 5.92 µM; in assay [1], 0.9 µM.

On to `Cc1cc(/N=N/c2ccc(S(=O)(=O)Nc3ccc(Br)cn3)cc2)cc(C)c1O`, for which the Ki came out at 38.7 µM in assay [2] and 6.54 µM in assay [1].

On to `Cc1nc(/N=N/c2ccc(S(=O)(=O)Nc3ccccn3)cc2)c(CO)c(C)c1O`, for which the inhibition result in assay [1] was “inactive”.

On to `Cc1nc(/N=N/c2ccc(S(=O)(=O)Nc3ccccn3)cc2)c(C)c(C)c1O`, for which the figures for the Ki in assay [2] and in assay [1] were 9.1 µM and 6.02 µM, respectively.

As to `Cc1cc(/N=N/c2ccc(S(=O)(=O)N(C)c3ccccn3)cc2)cc(C)c1O`, the Ki in assay [2] was determined as 7.12 µM; in assay [1], 7.89 µM.

Take `COc1c(C)cc(/N=N/c2ccc(S(=O)(=O)Nc3ccccn3)cc2)cc1C`: the inhibition entry in assay [2] and in assay [1] was “inactive” in each case.

`Cc1cc(/N=N/c2ccc(S(=O)(=O)Nc3ccccn3)cc2)cc(O)c1O`: the Ki in assay [2] is 3.27 µM; in assay [1], 2.39 µM.

Take `O=S(=O)(Nc1ccccn1)c1ccc(/N=N/c2ccc(O)c(O)c2)cc1`: the figures for the Ki in assay [2] and in assay [1] were 3.91 µM and 4.59 µM, respectively.

Take `Cc1cc(/N=N/c2ccc(S(=O)(=O)Nc3ccc(C(F)(F)F)cc3)cc2)cc(C)c1O`: the inhibitory constant (Ki) in assay [2] worked out at 7.14 µM; in assay [1], 10.7 µM.

For the molecule `Cc1cc(/N=N/c2ccc(S(=O)(=O)Nc3cccc(C(F)(F)F)c3)cc2)cc(C)c1O`, the Ki in assay [2] came to 7.77 µM; in assay [1], 6.13 µM.

As for `COc1ccc(NS(=O)(=O)c2ccc(/N=N/c3cc(C)c(O)c(C)c3)cc2)cc1`, the Ki in assay [2] was found to be 6.59 µM; in assay [1], 6.48 µM.
